Converted amounts (≈) assume the structure as drawn.
What was measured:
Aspergillus fumigatus [1] = experiment: Minimum inhibitory concentration (MIC) against Aspergillus fumigatus; assay type: functional
Summary of the method: (§1)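 Broth microdilution in Sabouraud's glucose broth. Final inocula 1×10^5 cells/mL for the yeast (C. albicans) and 1×10^5 conidia/mL for the mold (A. fumigatus) and the dermatophyte (T. asteroides). MIC read as the fungistatic end point. Lowest value of duplicated experiments.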

Trichophyton benhamiae [2] = experiment: Minimum inhibitory concentration against Trichophyton mentagrophytes IFO 5810; assay type: functional, Arthroderma benhamiae
Summary of the method: (§2)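 Agar dilution on Sabouraud's glucose agar. Inocula 1×10^6 cells/mL for the yeast strains (C. albicans IFO 1060, 1388) and 1×10^6 conidia/mL for the dermatophytes (T. mentagrophytes IFO 5809, 5810; T. rubrum IFO 5467, 5807). MIC in μg/mL, lowest value of duplicated experiments.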

Trichophyton rubrum [3] = experiment: Minimum inhibitory concentration against Trichophyton rubrum IFO 5467; assay type: functional; summary of the method: as §2
Candida albicans [4] = experiment: Minimum inhibitory concentration (MIC) against Candida albicans; assay type: functional; summary of the method: as §1
Candida albicans [5] = experiment: Minimum inhibitory concentration against Candida albicans IFO 1388; assay type: functional; summary of the method: as §2
Trichophyton benhamiae [6] = experiment: (§3) Minimum inhibitory concentration against Trichophyton asteroides; assay type: functional; summary of the method: as §1
Candida albicans [7] = experiment: Minimum inhibitory concentration against Candida albicans IFO 1060; assay type: functional; summary of the method: as §2
Trichophyton benhamiae [8] = experiment: Minimum inhibitory concentration against Trichophyton mentagrophytes IFO 5809; assay type: functional, Arthroderma benhamiae; summary of the method: as §2
Trichophyton rubrum [9] = experiment: Minimum inhibitory concentration against Trichophyton rubrum IFO 5807; assay type: functional; summary of the method: as §2
Candida albicans [10] = experiment: Inhibition of pseudomycelium formation of Candida albicans.; assay type: functional; conditions: read-out: MEC
Summary of the method: (§4)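 C. albicans KE-2 (clinical isolate), final inoculum 1×10^6 yeast cells/mL in EMEM with 20% calf serum. Compounds serially diluted by the microtiter dilution system used for MICs. After incubation, wells Giemsa-stained (5% in phosphate buffer) and examined microscopically. MEC (μg/mL) = lowest concentration preventing typical pseudomycelium formation. Lowest value of duplicated experiments.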

[11] = as §3; assay type: functional; conditions: Trichophyton benhamiae; summary of the method: as §1
Aspergillus fumigatus [12] = experiment: Minimum inhibitory concentration against Aspergillus fumigatus; assay type: functional; summary of the method: as §1
Candida albicans [13] = experiment: Inhibitory effect on pseudomycelium formation of candida albicans.; assay type: functional; conditions: read-out: MEC; summary of the method: as §4
Trichophyton rubrum [14] = experiment: Minimum inhibitory concentration against Trichophyton rubrum IFO 5467

Structure (SMILES) | MIC (Aspergillus fumigatus [1]) | MIC (Trichophyton benhamiae [2]) | MIC (Trichophyton rubrum [3]) | MIC (Candida albicans [4]) | MIC (Candida albicans [5]) | MIC (Trichophyton benhamiae [6]) | MIC (Candida albicans [7]) | MIC (Trichophyton benhamiae [8]) | MIC (Trichophyton rubrum [9]) | minimal effective concentration (Candida albicans [10]) | MIC [11] | MIC (Aspergillus fumigatus [12]) | minimal effective concentration (Candida albicans [13]) | MIC (Trichophyton rubrum [14])
C/C=C(\c1ccccc1OCc1ccc(Cl)cc1)n1ccnc1 | 3.1 µg/mL (≈ 9.54 µM) | 0.8 µg/mL (≈ 2.46 µM) | 0.8 µg/mL (≈ 2.46 µM) | 6.2 µg/mL (≈ 19.1 µM) | 12.5 µg/mL (≈ 38.5 µM) | 0.1 µg/mL (≈ 0.308 µM) | 12.5 µg/mL (≈ 38.5 µM) | 0.8 µg/mL (≈ 2.46 µM) | 0.8 µg/mL (≈ 2.46 µM) | – | – | – | – | –
C/C=C(\c1cc(Cl)ccc1OCCC)n1ccnc1 | 1.6 µg/mL (≈ 5.78 µM) | – | – | 25 µg/mL (≈ 90.3 µM) | – | 0.1 µg/mL (≈ 0.361 µM) | – | – | – | 0.63 µg/mL | – | – | – | –
CC(C)COc1ccccc1/C(=C\CN(C)C)n1ccnc1 | > 100 µg/mL | – | – | > 100 µg/mL | – | 6.3 µg/mL (≈ 21 µM) | – | – | – | 0.16 µg/mL | – | – | – | –
C/C(CN(C)C)=C(/c1ccccc1OCC(C)C)n1ccnc1 | > 100 µg/mL | – | – | > 100 µg/mL | – | 25 µg/mL (≈ 79.8 µM) | – | – | – | 1.25 µg/mL | – | – | – | –
CC(C)(n1ccnc1)n1ccnc1 | – | – | – | > 100 µg/mL | – | – | – | – | – | – | > 100 µg/mL | > 100 µg/mL | – | –
c1ccc(C(c2ccccc2)(n2ccnc2)n2ccnc2)cc1 | > 100 µg/mL | – | – | > 100 µg/mL | – | – | – | – | – | – | 0.8 µg/mL (≈ 2.66 µM) | – | – | –
CC(c1ccc(Cl)cc1)(n1ccnc1)n1ccnc1 | > 100 µg/mL | – | – | > 100 µg/mL | – | – | – | – | – | – | > 100 µg/mL | – | – | –
CC(C)=C(c1ccccc1OCc1ccc(Cl)cc1)n1ccnc1 | 6.2 µg/mL (≈ 18.3 µM) | 0.8 µg/mL (≈ 2.36 µM) | 1.6 µg/mL (≈ 4.72 µM) | 3.1 µg/mL (≈ 9.15 µM) | 12.5 µg/mL (≈ 36.9 µM) | 0.1 µg/mL (≈ 0.295 µM) | 12.5 µg/mL (≈ 36.9 µM) | 1.6 µg/mL (≈ 4.72 µM) | 0.8 µg/mL (≈ 2.36 µM) | – | – | – | – | –
CCCCOc1ccccc1C(=C(C)C)n1ccnc1 | 1.6 µg/mL (≈ 5.92 µM) | – | – | 50 µg/mL (≈ 185 µM) | – | 0.1 µg/mL (≈ 0.37 µM) | – | – | – | 0.31 µg/mL | – | – | – | –
C=C(c1ccccc1OCc1ccsc1Cl)n1ccnc1 | 1.6 µg/mL (≈ 5.05 µM) | 0.8 µg/mL (≈ 2.53 µM) | 0.4 µg/mL (≈ 1.26 µM) | 6.2 µg/mL (≈ 19.6 µM) | 12.5 µg/mL (≈ 39.5 µM) | 0.1 µg/mL (≈ 0.316 µM) | 12.5 µg/mL (≈ 39.5 µM) | 1.6 µg/mL (≈ 5.05 µM) | 0.8 µg/mL (≈ 2.53 µM) | 0.8 µg/mL | – | – | – | –
C/C(CN(C)C)=C(\c1ccccc1OCC(C)C)n1ccnc1 | > 100 µg/mL | – | – | > 100 µg/mL | – | 0.8 µg/mL (≈ 2.55 µM) | – | – | – | 0.63 µg/mL | – | – | – | –
C=C(c1ccccc1OCCc1ccccc1)n1ccnc1 | 0.4 µg/mL (≈ 1.38 µM) | – | – | 12.5 µg/mL (≈ 43 µM) | – | 0.1 µg/mL (≈ 0.344 µM) | – | – | – | 1.25 µg/mL | – | – | – | –
C/C=C(/c1ccccc1OCc1ccc(Cl)cc1)n1ccnc1 | 3.1 µg/mL (≈ 9.54 µM) | 0.8 µg/mL (≈ 2.46 µM) | 0.8 µg/mL (≈ 2.46 µM) | 6.2 µg/mL (≈ 19.1 µM) | 12.5 µg/mL (≈ 38.5 µM) | 0.1 µg/mL (≈ 0.308 µM) | 12.5 µg/mL (≈ 38.5 µM) | 1.6 µg/mL (≈ 4.93 µM) | 1.6 µg/mL (≈ 4.93 µM) | – | – | – | – | –
CC(C)COc1ccccc1/C(=C/CN(C)c1ccccc1)n1ccnc1 | 6.3 µg/mL (≈ 17.4 µM) | – | – | 12.5 µg/mL (≈ 34.6 µM) | – | 0.1 µg/mL (≈ 0.277 µM) | – | – | – | 5 µg/mL | – | – | – | –
CC(c1ccccc1)(n1ccnc1)n1ccnc1 | > 100 µg/mL | – | – | > 100 µg/mL | – | – | – | – | – | – | > 100 µg/mL | – | – | –
C=C(c1ccccc1OCCc1ccc(Cl)cc1)n1ccnc1 | 0.4 µg/mL (≈ 1.23 µM) | – | – | 25 µg/mL (≈ 77 µM) | – | 0.1 µg/mL (≈ 0.308 µM) | – | – | – | – | – | – | 1.25 µg/mL | –
C/C=C(/c1cc(Cl)ccc1OCCC)n1ccnc1 | 6.3 µg/mL (≈ 22.8 µM) | – | – | 25 µg/mL (≈ 90.3 µM) | – | 0.1 µg/mL (≈ 0.361 µM) | – | – | – | 0.63 µg/mL | – | – | – | –
CC(C)=C(c1ccccc1OCC(C)(C)C)n1ccnc1 | 6.3 µg/mL (≈ 22.2 µM) | – | – | 25 µg/mL (≈ 87.9 µM) | – | 0.1 µg/mL (≈ 0.352 µM) | – | – | – | 0.31 µg/mL | – | – | – | –
C=C(c1cc(Cl)ccc1OCc1ccccc1)n1ccnc1 | 3.1 µg/mL (≈ 9.97 µM) | 1.6 µg/mL (≈ 5.15 µM) | – | 6.2 µg/mL (≈ 19.9 µM) | 12.5 µg/mL (≈ 40.2 µM) | 0.1 µg/mL (≈ 0.322 µM) | 12.5 µg/mL (≈ 40.2 µM) | 1.6 µg/mL (≈ 5.15 µM) | 0.8 µg/mL (≈ 2.57 µM) | – | – | – | – | 1.6 µg/mL (≈ 5.15 µM)
C=C(c1ccccc1SCc1ccc(Cl)cc1)n1ccnc1 | 0.8 µg/mL (≈ 2.45 µM) | – | – | 50 µg/mL (≈ 153 µM) | – | – | – | – | – | – | 0.1 µg/mL (≈ 0.306 µM) | – | – | –
C=C(c1ccccc1OCc1ccc(Cl)cc1)n1ccnc1 | 3.1 µg/mL (≈ 9.97 µM) | 0.8 µg/mL (≈ 2.57 µM) | 0.8 µg/mL (≈ 2.57 µM) | 6.2 µg/mL (≈ 19.9 µM) | 12.5 µg/mL (≈ 40.2 µM) | 0.1 µg/mL (≈ 0.322 µM) | 6.3 µg/mL (≈ 20.3 µM) | 1.6 µg/mL (≈ 5.15 µM) | 0.8 µg/mL (≈ 2.57 µM) | – | – | – | – | –

Source: ChEMBL document CHEMBL1123801, “Synthesis and antifungal activity of new 1-vinylimidazoles” (1987)
